OX1R antag-1 = antagonists of human orexin 1 receptor (OX1R); O43613; OX1R-expressing cells, FRET antagonist read-out; inhibition, % at 6.6 µM; 1.8% of 330,000 active; AID 485270; in the data active = inhibition mostly above about 38%, no sharp cut-off; inactive = mostly below about 40%
Target sequence (O43613 whole entry, looked up): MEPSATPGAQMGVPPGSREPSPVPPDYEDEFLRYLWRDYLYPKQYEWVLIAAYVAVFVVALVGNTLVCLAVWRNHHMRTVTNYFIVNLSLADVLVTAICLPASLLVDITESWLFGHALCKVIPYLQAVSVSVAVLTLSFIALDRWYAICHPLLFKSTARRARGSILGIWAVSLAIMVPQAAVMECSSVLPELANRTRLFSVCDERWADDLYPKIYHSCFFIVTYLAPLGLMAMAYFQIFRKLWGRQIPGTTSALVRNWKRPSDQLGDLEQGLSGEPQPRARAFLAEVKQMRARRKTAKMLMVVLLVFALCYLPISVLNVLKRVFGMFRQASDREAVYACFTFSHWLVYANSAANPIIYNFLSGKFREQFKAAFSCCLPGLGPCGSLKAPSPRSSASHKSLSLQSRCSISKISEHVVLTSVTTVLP
OX1R antag-2 = human HCRTR1 antagonism | O43613 | CHO/OX1R cells, Fluo-8 calcium fluorescence, orexin A | inhibition, % at 5 µM | 0.43% of 330,000 active | AID 434989;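 active = inhibition above its plate's threshold, mean inhibition of all tested compounds on the plate plus 3 SD, cut at about 37% in these data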
GPR7 antag = blocks human GPR7 receptor signaling; P48145; GPR7-expressing cells, fluorescence antagonist assay; inhibition, % at 4.4 µM; 1.1% of 290,000 active; AID 1861; in the data active = inhibition above about 16%, passing the limit was not always enough;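 note: cells stimulated with the agonist NPW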
GalR3 antagonist = blocks the human galanin receptor 3 | inhibition, % at 3 µM | HEK293 GalR3-CNG cAMP membrane potential fluorescence; galR3 body fused to GalR1 C-terminus | O60755 | 0.44% of 360,000 active;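 active = inhibition above the screen-wide average plus 3 SD, cut at about 13% in these data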;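 note: forskolin and galanin both at EC90 stimulate the cells; cAMP rise reported by CNG channel membrane potential dye signal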
CHO parental Ca = signal in parental CHO cells, OX1R antagonist counter-screen; parental CHO-K1, ATP-induced calcium, Fluo-8 fluorescence; inhibition, % at 5.6 µM; 0.63% of 330,000 active; AID 463079;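 active = inhibition above that plate's mean sample inhibition plus 3 SD, cut at about 26% in these data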
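material = parental CHO cells | also added = ATP as calcium-mobilizing challenge | dosing = single point at 5.6 µM | detection = intracellular calcium via Fluo-8 no-wash fluorescent dye | read-out = % inhibition | benchmarks = low control ATP plus DMSO, high control DMSO only | repeats = one well per compound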
Of the large screens only hits and unclear results are named; the others gave an inactive call. Rows were chosen to be rich in hits. Some 3.1% of all compounds tested hit in one or more screens of this group.

COc1ccc(/C=N/NC(=O)c2cc(-c3ccccc3)nc3ccccc23)c(OC)c1	OX1R antag-1 42
CC(=O)c1ccc(NC(=O)COC(=O)/C=C/c2cccs2)cc1	OX1R antag-1 50 (no result: GPR7 antag)
COc1ccccc1NC(=O)COC(=O)c1cc(C)nc2ccccc12	OX1R antag-1 43.5 (no result: GPR7 antag)
CC(C)C(NC(=O)c1ccccc1)C(=O)N/N=C\c1ccco1 (stereo not given)	none
Cc1c2cn[nH]c(=O)c2c(C)n1-c1ccccc1	none
Cc1ccnc(S(=O)(=O)Cc2ccc([N+](=O)[O-])cc2)n1	none
CC1CC(C)CN(C(=O)/C=C/c2ccc([N+](=O)[O-])s2)C1 (stereo not given)	none (no result: OX1R antag-1, OX1R antag-2, CHO parental Ca)
COc1ccc(S(=O)(=O)Nc2ccc(NC(C)=O)cc2)cc1Br	none
C/C(Cn1nnc([N+](=O)[O-])n1)=N\NC(=O)c1ccccc1	OX1R antag-1 31.9
Fc1ccc2nc(C3CCCCN3Cc3nc(CC4CC4)no3)[nH]c2c1 (stereo not given)	GPR7 antag 19.3
O=C(O)c1cccc(-c2ccc(/C=N/NC(=O)c3cccnc3)o2)c1	none
CN(C)c1ccc(P(=O)(COc2ccc([N+](=O)[O-])cc2)c2ccc(N(C)C)cc2)cc1	GPR7 antag 20
CCOC(=O)c1cc(-c2ccccc2)nn1CCC#N	none
COCC1CCCN(C(=O)c2ccc3oc(Cc4ccc(Cl)cc4)nc3c2)C1 (stereo not given)	none
COc1ccc(NC(=O)C2CCCN2S(=O)(=O)c2cccc3nsnc23)c(OC)c1 (stereo not given)	OX1R antag-1 57 (no result: GalR3 antagonist)
O=[N+]([O-])c1cc([N+](=O)[O-])c2nonc2c1Nc1ccc(O)cc1	OX1R antag-1 76.4
C#CCOCCOCCOCCNc1nc(N2CCN(C(=O)CCCCCCCCCCNC(=O)[C@H](CCCCN)n3cc(C[C@@H](C)CC)nn3)CC2)nc(N2CCN(C(=O)CCCCCCCCCCNC(=O)[C@H](CCCCN)n3cc(C[C@@H](C)CC)nn3)CC2)n1	CHO parental Ca 101 (no result: GPR7 antag, GalR3 antagonist)
C=CC[C@@H](CC(=O)N[C@H](CO)Cc1ccccc1)C(=O)N[C@H](COC(=O)[C@@H](CC=C)CC(=O)OC(C)(C)C)Cc1c[nH]c2ccccc12	OX1R antag-2 83.9, CHO parental Ca 61.3 (no result: GPR7 antag)
COc1ccc(C(=O)NC2CC(C)(C)Cc3c2cnn3-c2ccccc2C)c(OC)c1OC (stereo not given)	none
O=C1c2cccc3c(N4CCCCC4)ccc(c23)C(=O)N1c1cccc(O)c1	OX1R antag-2 56, CHO parental Ca 56
O=[N+]([O-])c1cnc(Sc2ccncn2)c([N+](=O)[O-])c1	none (no result: OX1R antag-1, OX1R antag-2, GPR7 antag, CHO parental Ca)
CCN(Cc1ccccc1)C(=O)C(C)OC(=O)c1cc(S(=O)(=O)Nc2c(C)n(C)n(-c3ccccc3)c2=O)ccc1C (stereo not given)	none
CCc1ccc(NC(=O)C(C)OC(=O)c2ccc(N3CCCC3)c([N+](=O)[O-])c2)cc1 (stereo not given)	none
CN1CCN(C(=O)c2cccc(S(=O)(=O)N3CCCC3)c2)CC1	none (no result: GPR7 antag)
Cc1nccn1CCCNCc1c(C(=O)N2CCCCCCC2)nc2ccc(Cl)cn12	none
N#Cc1c2n(c(=S)n(-c3ccc(OC(F)F)cc3)c1=O)CCCCC2	GPR7 antag 17.3
O=C(NCC1CCCO1)c1ccc(C(=O)NCC2CCCO2)cc1 (stereo not given)	none
Cc1nc(C)c(-c2ccc(SCC(=O)Nc3ccc(C)c(Cl)c3)nn2)s1	none
CCC(CO)Nc1ccn2nc(-c3cccs3)cc2n1 (stereo not given)	none (no result: OX1R antag-1, OX1R antag-2, GPR7 antag, CHO parental Ca)
Cc1c(C(=O)N2CCCCC2)nn(-c2ccc(Cl)cc2)c(=O)c1C#N	OX1R antag-1 61
CSCC[C@H](NC(=O)[C@@H]1Cc2ccccc2CN1)C(=O)NC[C@H]1CC[C@H](C(=O)O)CC1	none
CCc1ccc(OCC(=O)c2c(O)c3ccccc3oc2=O)cc1	none
CCCCN(CC)CCNC(=O)C1CCCN(S(=O)(=O)c2cccc3nsnc23)C1 (stereo not given)	none
O=C(NC[C@@H]1CCCO1)c1cccc2c1C(=O)c1ccc(Cl)cc1S2(=O)=O	OX1R antag-1 45 (no result: GPR7 antag)
CSc1ccc(CC(=O)N2CCC(n3nccc3NC(=O)C3CC3)CC2)cc1	none
CCCN(CCC)CCNC(=O)C1CCN(S(=O)(=O)c2cccc3nsnc23)CC1	OX1R antag-1 43
O=[N+]([O-])c1ccc(C2=NN(c3ccccc3)C(c3ccco3)C2)cc1 (stereo not given)	GPR7 antag 24 (no result: OX1R antag-1, OX1R antag-2, CHO parental Ca)
O=[N+]([O-])c1cncc([N+](=O)[O-])c1Nc1cccc(O)c1	OX1R antag-1 56.4
Cc1ccc2nc(SCC(=O)c3ccc(Cl)s3)[nH]c2c1	OX1R antag-1 56
COc1cccc(CNC(=O)CCCc2nnc3n(C)c(=O)c4sccc4n23)c1	none

Assay outcomes from PubChem BioAssay.
